# Screening results (PubChem BioAssay)
# C8 TRAIL sens: caspase-8 TRAIL sensitization; actives 1% (n = 360,000); NB7+C8 cells + TRAIL, ATPlite viability luminescence; inhibition (viability loss, TRAIL sensitization), % at 10 µM; AID 624354;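 active = compounds causing at least 50% loss of cell viability in the single-dose screen, relative to plate controls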
# STAT3 blocker: STAT3 signaling inhibition; actives 0.89% (n = 190,000); inhibition, % at 5.5 µM; U3A cells, IL-6 STAT3-luciferase reporter, luminescence; host cell line lacks STAT1; AID 862;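 active = inhibition above the mean inhibition across all screened compounds plus 3 SD, cut at about 44% in these data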
# FLuc inhib CS: inhibits firefly luciferase, flagging false hits in luciferase inhibition screens; P08659; ATPLite firefly luciferase biochemical luminescence, 10 min; inhibition, % at 10 µM; actives 1.5% (n = 200,000); AID 1006;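 active = inhibition above about 50% when tested at 10 µM, limit read from the data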
# Target sequence (P08659 whole entry, looked up): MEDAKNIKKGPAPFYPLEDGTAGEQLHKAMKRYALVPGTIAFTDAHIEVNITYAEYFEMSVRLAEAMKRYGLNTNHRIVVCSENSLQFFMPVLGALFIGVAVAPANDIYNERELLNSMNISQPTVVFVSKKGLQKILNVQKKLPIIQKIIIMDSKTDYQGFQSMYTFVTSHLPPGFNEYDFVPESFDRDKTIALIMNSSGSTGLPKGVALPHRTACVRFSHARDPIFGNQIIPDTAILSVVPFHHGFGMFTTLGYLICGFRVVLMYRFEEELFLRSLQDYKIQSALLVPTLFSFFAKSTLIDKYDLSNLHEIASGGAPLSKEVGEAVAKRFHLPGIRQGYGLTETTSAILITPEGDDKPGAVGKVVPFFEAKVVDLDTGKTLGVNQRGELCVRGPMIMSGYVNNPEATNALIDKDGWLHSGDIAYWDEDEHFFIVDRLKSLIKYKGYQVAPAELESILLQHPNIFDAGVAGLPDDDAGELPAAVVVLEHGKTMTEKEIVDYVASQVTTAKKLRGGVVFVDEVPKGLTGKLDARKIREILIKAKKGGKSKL
# HSP90 refold inh: HSP90 refolding inhibition in rabbit reticulocyte lysate; luciferase refolding luminescence, 3 h; inhibition, % at 5.6 µM; actives 0.91% (n = 290,000);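 active = inhibition above the screen-wide mean plus 3 SD, computed separately per campaign, cut at about 16% in these data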;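 also: inhibitors lower the luminescence because luciferase stays unfolded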
# FLuc act counter: affects firefly luciferase, flagging false hits in luciferase stimulation screens. P08659. ATPlite luciferase biochemical, luminescence, 10 min; 0 = ATP-free wells, 1 = DMSO control. activation factor at 10 µM. 200,000 tested, under 10 active;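 active = luciferase activation factor, scaled between plate controls, of at least 2 with compound at 10 µM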
#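 System: cell-free luciferase reagent; medium: PBS as buffer for the ATP substrate; doses: test compounds dosed from 2 mM stocks in 100% DMSO; incubation: 10 min, room temperature; measured by: luminescence from luciferase reaction; read-out: luciferase activation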
# PPC-1+TRAIL kill: PPC-1 cancer cell killing with TRAIL present; PPC-1 cells + TRAIL, ATPLite viability luminescence; cell killing (% activity), % at 4 µM or 5 µM; actives 0.41% (n = 220,000);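 active = cell killing above 50% in the first pass at 4 µM, then a duplicate retest at 5 µM averaging 50% or more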
# Hits are given with their value; n = inactive; x = not tested or not shown. Shown are actives, neighbours in structure and some others; about 2.2% of the full set was active somewhere.
SMILES,C8 TRAIL sens,STAT3 blocker,FLuc inhib CS,HSP90 refold inh,FLuc act counter,PPC-1+TRAIL kill
COc1ccc(CC(=O)Nc2cccc(-c3nnc(-c4ccccc4)o3)c2)cc1OC,56,n,n,n,n,n
CC(C)CC(/C(O)=C(\C#N)c1nc2ccccc2[nH]1)N1C(=O)c2ccccc2C1=O (stereo unspecified),65,n,n,n,n,n
Cc1[nH]n(C(N)=S)c(=O)c1N=Nc1cc(-c2ccc(Br)cc2)[nH]n1,n,n,56.4,n,n,n
O=C(O)COc1ccc2c(c1)O/C(=C\c1cccs1)C2=O,n,x,x,n,x,n
CN(Cc1cnc2nc(N)nc(N)c2n1)c1ccc(C(=O)NC(CCC(=O)O)C(=O)O)c2ccccc12 (stereo unspecified),83,x,x,x,x,x
CNC(=O)c1cc(Oc2ccc(NC(=O)Nc3ccc(Cl)c(C(F)(F)F)c3)cc2)ccn1,71,x,x,x,x,x
CC1Cc2ccccc2N1C(=O)c1ccc(F)c(S(=O)(=O)N2CCOCC2)c1 (stereo unspecified),n,x,x,x,x,x
CC(C)C(NC(=O)c1ccc(F)cc1)C(=O)Nc1cccnc1 (stereo unspecified),n,n,n,n,n,n
O=C(c1ccc(-c2cc(Cl)ccc2Cl)o1)N1CCOCC1,n,n,n,n,n,x
CC(C)(C)c1[nH]nc2c1C(Cc1ccccc1)C(C#N)=C(N)O2 (stereo unspecified),n,n,n,n,n,n
Cc1ccc(-c2cc(C(=O)N3CCN(c4ncccn4)CC3)c3ccccc3n2)cc1,67,n,62,n,n,n
N#Cc1ccccc1NC(=O)c1ccc2c(Cl)c3c(nc2c1)CCCC3,n,n,50,n,n,n
COc1ccc(CC(=O)NNC(=O)c2nn(Cc3ccccc3)c(=O)c3ccccc23)cc1OC,n,x,x,n,x,n
O=C(C=Cc1ccc2c(c1)OCO2)c1ccccc1,n,x,x,x,x,x
COc1ccc(NC(=O)C2CCCN(S(=O)(=O)c3cccc4nonc34)C2)cc1OC (stereo unspecified),n,n,n,n,n,n
COC(=O)C1=C(C)N(Cc2ccccc2)C(=NCC(C)C)N[C@H]1c1cccc(C(F)(F)F)c1,56,x,x,x,x,x
CCCCS/C(N)=N/N=C/c1cc(C)ccc1O,n,n,n,n,n,n
COc1cc(SC#N)ccc1N=Cc1c(C)[nH]n(-c2ccc(C)c(C)c2)c1=O,80,n,n,n,n,n
O=C(NC1=NCCS1)c1cccc(OC(F)F)c1,n,n,n,n,n,n
COC(=O)C1=C(C)N(Cc2ccccc2)C(=NCc2ccccc2)N[C@H]1c1cccc(C(F)(F)F)c1,78,x,x,x,x,x
c1ccc(CNc2nc(-c3ccccc3)nc3ccccc23)cc1,n,x,x,n,x,x
CC(C)(C)OC(=O)CC[C@@H](C(=O)NCCCCCCCCCCC(=O)N1CCN(C(=O)OC(C)(C)C)CC1)n1cc(CCCCCNC(=O)OC(C)(C)C)nn1,n,x,x,x,x,x
COC(=O)[C@@]12C[C@@H](CC(=O)N3CCCC3)C(=O)N(Cc3ccc4c(c3)OCO4)C1=CCC(C)(C)C2,n,x,x,x,x,x
Cc1cc(C)n(-c2nc(Nc3ccccc3C(F)(F)F)nc(-n3nc(C)cc3C)n2)n1,57,n,n,n,n,n
COc1cccc2cc(C(=O)NC(C)c3ccccc3)c(=O)oc12 (stereo unspecified),n,x,x,n,x,x
SMILES,C8 TRAIL sens,STAT3 blocker,FLuc inhib CS,HSP90 refold inh,FLuc act counter,PPC-1+TRAIL kill
CC1CCC2(CC1)NC(=O)N(CC(=O)NCc1ccc3c(c1)OCO3)C2=O (stereo unspecified),n,x,x,n,x,n
CCOC(=O)c1cc(=O)n2[nH]c(-c3ccc(C)cc3)cc2n1,n,n,n,n,n,n
O=C(/C=C/c1cc[n+](CC(=O)c2ccc3cccc4c3c2CC4)cc1)c1ccc2cccc3c2c1CC3,n,x,x,n,x,n
CCOC(=O)/C(=C\c1ccc(OC(F)F)cc1)C1=Nn2c(nnc2-c2ccc(Cl)cc2)SC1,94,n,n,n,n,n
Cc1ccc(S(=O)(=O)NC(=O)NC2=NC(C)(C)N(c3ccc(Cl)c(Cl)c3)C(N)=N2)cc1,81.6,x,x,x,x,x
Cc1cc(/C=N/n2c(COc3ccccc3)nc3ccccc3c2=O)c(O)c([N+](=O)[O-])c1,51,n,n,n,n,n
CCC(CC)C1C(C#N)=C(N)Oc2n[nH]c(C)c21 (stereo unspecified),n,n,n,n,n,n
O=c1c2cn[nH]c2[nH]c(=S)n1-c1ccccc1F,n,n,n,n,n,x
CS(=O)(=O)c1cnc2c(-c3ccsc3)cnn2c1N,n,n,62,n,n,n
c1ccc2nc3c(nc2c1)[nH]c1ccccc13,52,n,n,n,n,n
O=C(C1CC1)N1N=C(c2ccncc2)CC1(O)C(F)(F)F (stereo unspecified),n,n,n,n,n,n
CC(C)Nc1ccc(Nc2ccnc3cc4ccccc4cc23)cc1,92,x,x,n,x,n
COc1ccc2nc(-c3ccccc3)[nH]c2c1,51.2,n,74.5,n,n,n
CCc1nnc(NC(=O)c2nc(Cl)ccc2Cl)s1,n,x,x,n,x,x
CCOC(=O)Cc1csc(NC(=O)/C=C\c2ccccc2Cl)n1,n,n,55.6,n,n,n
NNc1nc2sc3c(c2c(=O)n1Cc1ccccc1)CCC3,n,x,x,n,x,n
C=CCNc1nc(-c2cc3ccccc3o2)cs1,n,n,76,n,n,n
CN(NC(=O)C(C)(C)C)c1nc(-c2ccccc2)nnc1C(F)(F)F,56,n,n,n,n,n
CC1(C)N=C(N)N=C(N)N1c1ccc(OCC(=O)N2CCOCC2)c(Cl)c1,83,x,x,x,x,x
NCc1csc(Nc2ncccn2)n1,n,x,x,x,x,x
COc1cccc(C2c3[nH]c4ccccc4c3C[C@H]3C(=O)N(c4ccccc4C(=O)NCCCN4CCOCC4)C(=O)N23)c1 (stereo partly specified),n,x,x,n,x,x
CCOC(=O)c1nn2c(C(F)(F)F)cc(-c3ccc(OC)cc3)nc2c1Br,n,x,x,n,x,x
COC(=O)c1ccc(C2/C(=C(/O)c3ccc4c(c3)CC(C)O4)C(=O)C(=O)N2Cc2ccncc2)cc1 (stereo unspecified),n,x,x,n,x,x
CC(=O)NC12CC3CC(C1)CC(C(=O)OCC(=O)c1ccc4c(c1)OCCO4)(C3)C2,n,n,57.8,n,n,n
O=C(NC1=NCCS1)c1cc(-c2ccc(-c3ccccc3)cc2)nc2ccccc12,65.1,n,73.4,n,n,n
SMILES,C8 TRAIL sens,STAT3 blocker,FLuc inhib CS,HSP90 refold inh,FLuc act counter,PPC-1+TRAIL kill
Cc1cc(Cl)n2c(nc3cc(F)c(F)cc32)c1C#N,74.0,n,n,n,n,n
Cc1ccc(Cl)cc1N1CCN(C(=O)c2noc(C)c2[N+](=O)[O-])CC1,95,x,x,n,x,x
CCOC(=O)C1(Cc2cccc(Cl)c2)CCCN(C(=O)c2cc(C(C)C)nn2C)C1 (stereo unspecified),n,x,x,n,x,x
O=C(CCc1nnc2ccc(N3CCOCC3)nn12)Nc1ccc(F)cc1F,n,x,x,n,x,x
CC1=NN(c2ccccc2)C(=O)/C1=C/N(C)C,n,x,x,n,x,n
CN(C)CCCN(C(=O)/C=C/c1cccs1)c1nc2c(F)cccc2s1,55,n,n,n,n,n
Cc1cc(C)nc(Nc2n[nH]c(-c3ccccc3Cl)n2)n1,n,n,57.6,n,n,n
Cc1noc(C)c1CSc1nc2ccccc2[nH]1,n,n,n,n,n,n
O=C(COC(=O)c1ccco1)Nc1ccc2c(c1)OCCO2,n,n,68.6,n,n,n
CC(C)c1ccc(/C=c2\sc3n(c2=O)C(N)=C(C#N)C(c2ccc(C(C)C)cc2)C=3C(N)=O)cc1 (stereo unspecified),62.8,x,x,x,x,x
